The nature of the data set: Toxicity liver stage against HepG2, at 10uM. Format: cell-based. Also noted: test concentration 10 uM, cell line HepG2-A16-CD81EGFP. Conditions: human, HepG2-A16-CD81EGFP cells; read-out: INHIBITION
The method in brief: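 Uninfected HepG2-A16-CD81EGFP cells, 3 × 10^3 per well, 1536-well, plated on prespotted compound at 10 μM final, parasite-free screening media added to match infected plates; puromycin 10 μM positive, DMSO 0.5% negative; run in parallel with 48 h PbLuc assay at 37 °C, 5% CO2; viability by CellTiter-Glo luminescence, normalized to controls.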
As to `CCCNC(=O)COc1cccc(-c2nc(C(C)C)no2)c1`, the cytotoxicity at 10 µM was -77.9%.
Then `CCOC(=O)CN1CCC2(CC1)CC(=O)c1ccc3ccccc3c1O2`, with 3.33%; and `COC(=O)N1CC[C@@]2(C1)[C@H](OC)CN(c1ccccc1)S2(=O)=O`, with 5.78%; and `O=C(CCc1nc2cc(Br)cnc2[nH]1)NCCCN1CCOCC1`, with -2.67%.
The figure for `CCCS(=O)(=O)c1ccc(N2CCN(Cc3ccccc3)CC2)nn1` is -5.93%.
The figure for `O=C(NCC(O)(c1cccs1)C1CC1)NC1CCCCC1` (stereo unspecified) is -2.25%.
Turning to `Cc1noc(C)c1S(=O)(=O)NCC(C)(O)c1ccc2c(c1)OCO2` (stereo unspecified), the cytotoxicity at 10 µM is 0.331%.
The figure for `O=C(Nc1cccnc1)C1CCN(c2cc(-n3ccnc3)ncn2)CC1` is -3.3%.
Then `O=C(NCCNc1cc(-n2cccc2)ncn1)c1cccs1`, with -2.56%; and `CCOCC(=O)NCCC(O)c1ccoc1` (stereo unspecified), with -4.59%.
Then `CCNC(=O)CC1CC2(CCN(C(C)=O)CC2)c2cc(F)ccc21` (stereo unspecified), with 6.83%.
For `CCN(CC)[C@H]1COC[C@@H]2CN(Cc3cnn(C)c3)C[C@@H]21`, the cytotoxicity at 10 µM turned out to be 11.5%.
The figure for `Cc1cc(CN2C[C@@H]3COC[C@]3(COCC(=O)N(C)C)C2)no1` is 1.44%; for `Cc1ccc(CN2CCC3(CC(C(=O)NCC4CC4)=NO3)C2)cc1C` (stereo unspecified) it is 3.84%; for `CCn1ncc(Nc2[nH]cnc3nncc2-3)c1C` it is 7.29%.
Then `Cc1cc(-c2cncnc2)nc(C2CCCN2S(C)(=O)=O)n1` (stereo unspecified), with -6.21%; and `CNc1cc(C2CCCN2Cc2ccccc2C(=O)O)ccn1` (stereo unspecified), with -5.28%.
Then `Cc1ccccc1C(C#N)NC(=O)CCCOc1cccnc1` (stereo unspecified), with -0.398%; and `Cc1nnc(CN2CCCCC2c2nc(-c3ccccc3)no2)s1` (stereo unspecified), with -48.5%.
Consider `CC1CCCN(C(=O)c2cn(-c3ccc(C(F)(F)F)cn3)nn2)C1` (stereo unspecified), for which the cytotoxicity at 10 µM was -51.3%.
Then `CN1CCN(C(=O)c2cccs2)Cc2ccccc21`, with -43.9%; and `O=C(CCSc1ccccc1F)N1CCN(c2cnccn2)CC1`, with -51.7%; and `Cc1nc(-c2ccc(CC(=O)N3CCN(C(=O)C(C)C)CC3)cc2)cs1`, with 12.8%.
The figure for `Cc1cc(C)nc(NC2CC(=O)N(C(C)(C)C)C2)n1` (stereo unspecified) is -5.81%.
Then `c1ncc2c(n1)CN(Cc1cn3ccsc3n1)CC2`, with 11.3%; and `c1ccc(N2CCC(NCc3cccc4cn[nH]c34)C2)cc1` (stereo unspecified), with 13.6%; and `O=C(c1ccc(-n2ccnc2)cc1)N1CCCC1`, with -7.55%.
On to `Cc1nc(C)n(CC2CCCCN2CCCO)n1` (stereo unspecified), for which the cytotoxicity at 10 µM turned out to be 4.37%.
Then `CCOC(C)c1noc(CN2CCNCC2)n1` (stereo unspecified), with 1.03%; and `CN(C)c1cccc(C(=O)Nc2cn(C)c(=O)n(C)c2=O)c1`, with 3.34%.
With `COc1ccc(CNC(=O)NCCc2nc(C)c(C)s2)cn1`, the cytotoxicity at 10 µM is -0.0813%.
Then `CC(C)N(C)S(=O)(=O)N1CCCC1C(=O)N1CCSCC1` (stereo unspecified), with -16.5%.
Turning to `Cc1ccc(CNCc2nnc3n2CCCC3C(F)(F)F)s1` (stereo unspecified), the cytotoxicity at 10 µM is 20.7%.
Then `CC(O)CN1CCC(CNCc2ccc(S(C)(=O)=O)cc2)CC1` (stereo unspecified), with -21.4%; and `CC(C)Cn1c2c(ccc1=O)CC(NC(=O)c1ccsc1)CC2` (stereo unspecified), with -109%.
Then `COC[C@@]12CCC[C@@H]1CN(C(=O)Cc1ccco1)C2`, with -102%; and `Cc1occc1C(=O)N1CCC2(CC1)C(c1cnn(C)c1)CC(=O)N2C` (stereo unspecified), with 5.66%.
Then `O=c1cc(Cn2cncn2)nc2n1CCCN(CC1CC1)C2`, with -2.65%.
With `CCCOC(=O)N1CCCC(c2nnc(CN3CCOCC3)n2C)C1` (stereo unspecified), the cytotoxicity at 10 µM was 2.19%.
Then `CC(Nc1nc(-c2ccccc2)nc2c1CCNCC2)c1cccnc1` (stereo unspecified), with -0.587%.
Consider `COc1ccccc1S(=O)(=O)N1CCC2(CC1)[C@H](O)C[C@@H]2O`, for which the cytotoxicity at 10 µM amounted to 9.12%.
Then `CC(C)(O)CCc1cccc(C(=O)NCCC2=CSC3=NCCCN23)c1`, with 9.17%.
The figure for `CCC(CO)N(Cc1ccccn1)C(=O)c1ccc(CSC)o1` (stereo unspecified) is -5.06%.
The figure for `Cc1nc[nH]c1-c1c(-c2ccccc2)ncn1C1CCNC1` (stereo unspecified) is -52.4%.
Consider `CC(C)Cc1cc(C(=O)N2CCC(C(=O)N3CCOCC3)CC2)on1`, for which the cytotoxicity at 10 µM is -8.61%.
Then `CCCc1nnc2sc(C3CCN(CCOC)CC3)nn12`, with 6.76%; and `CCc1[nH]c2c(CNC(=O)C3CCCN(C)C3)cc(C)cc2c1C` (stereo unspecified), with -15.6%.
Then `CC(C)n1ccnc1C1CCCN(c2cc(C(=O)NC3CC3)ccn2)C1` (stereo unspecified), with -0.352%; and `C1CCC(c2nc3c(c(N4CC(N5CCOCC5)C4)n2)CCNCC3)C1`, with -10.2%; and `CC(C)N1CCOC(CC(=O)N2CC(c3ccncc3)C2)C1` (stereo unspecified), with 7.44%.
The figure for `O=C(CCCn1cnnn1)N1CCC(c2ccncc2)CC1` is -4.8%.
With `Cc1nc[nH]c1CN1CCCC(CNC(=O)c2ccc(N)nc2)C1` (stereo unspecified), the cytotoxicity at 10 µM was found to be 1.56%.
Turning to `Cc1ccccc1CCC1CCCN(Cc2c(C)[nH]c(=O)[nH]c2=O)C1` (stereo unspecified), the cytotoxicity at 10 µM stood at 5%.
Regarding `Cc1ccc(C)c(OC(C)C(=O)Nc2cccnc2)c1` (stereo unspecified), the cytotoxicity at 10 µM was 7.39%.
In the case of `CCN(Cc1ccoc1)Cc1nc(COC)no1`, the cytotoxicity at 10 µM was -0.566%.
On to `CNc1ncc(C(=O)N2CCCC(CO)(CCCOC)C2)cn1` (stereo unspecified), for which the cytotoxicity at 10 µM was -44.4%.
As to `COc1ncccc1NC(=O)N(C1CC1)C(C)C(C)C` (stereo unspecified), the cytotoxicity at 10 µM was 8.42%.
Then `COc1ccccc1OCCNCc1c(C(C)C)nn(C)c1N(C)C`, with -12.8%; and `O=C(c1ccc(NC2CC2)nc1)N1CCCC(n2ccnc2)C1` (stereo unspecified), with -3.81%.
Then `COc1ccccc1OCC(=O)NS(=O)(=O)c1ccc(Cl)s1`, with -4.93%; and `Cc1ccc(C(=O)NC2CCN(C(=O)Nc3ccncc3)CC2)o1`, with 1.48%.
`CN(C(=O)c1cccc(Cl)c1)C1CCN(c2ccccn2)CC1`: the cytotoxicity at 10 µM was -8.8%.
Then `Cc1nc(CN(C)C2CCN(Cc3ccc4c(c3)CCC4)C2)no1` (stereo unspecified), with -18.2%; and `O=C(c1cc2c(s1)CCC2)N1CCCCC1Cn1cccn1` (stereo unspecified), with -4.86%; and `Cn1ccc(C(=O)N2CCN(c3ncccn3)CC2)cc1=O`, with -11.6%.
The figure for `Cn1ccnc1C(=O)N1C[C@@H]2CCN(c3cnccn3)C[C@@H]2C1` is -97%; for `O=C1COC2(COCCN(c3ccccn3)C2)CN1c1cccc(F)c1` (stereo unspecified) it is -103%; for `CCN1C[C@@H]2CN(C(=O)NCc3ccccc3)CCC[C@]2(C(=O)O)C1` it is 3.47%.
The figure for `CO[C@H]1CN(CC2CC2)[C@@H]2CCCO[C@H]12` is -118%; for `O=C(Nc1cccnc1)[C@H]1CN(Cc2ccco2)C[C@H]2OCC[C@@H]12` it is -114%.
As for `CCOc1ccc(CN2CC[C@@H]3CC[C@H](C2)N3)cc1CO`, the cytotoxicity at 10 µM came to 5.99%.

(Values after ChEMBL document CHEMBL4513216, “Probing the Open Global Health Chemical Diversity Library for Multistage-Active Starting Points for Next-Generation Antimalarials” (ACS Infect Dis, 2020).)
